Laboratory results: publication PMC4227764 (Nucleic Acids Research, 2014)
Like-named read-outs stand apart in the source and are kept apart here.

Assays:
B. subtilis RNase P = target: T1, B. subtilis RNase P (Bacillus subtilis, UniProt P25814); assay: RNase P cleavage activity in response to HTS reagents; type: biochemical
T1 sequence (P25814 1-116): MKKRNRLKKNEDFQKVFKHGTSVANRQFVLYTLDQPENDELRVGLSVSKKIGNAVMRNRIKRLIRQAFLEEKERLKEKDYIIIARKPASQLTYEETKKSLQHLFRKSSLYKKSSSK
Outline: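 B. subtilis holoenzyme formed by adding P protein to refolded P RNA, 30 min at 37°C. Enzyme pre-incubated 30 min with 2% DMSO at 30°C. Reaction started with an equal volume of Fl-pre-tRNAAsp substrate, quenched with 80 mM CaCl2 at various times. Fluorescence polarization read at λex 485 nm / λem 520 nm.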

Fl-pre-tRNA^Asp = assay: FA titration: binding of compounds to Fl-pre-tRNA^Asp; set-up: species or system Bacillus subtilis; conditions: for change in anisotropy (ΔFA) upon binding to Fl-pre-tRNA^Asp: Figure 4A, buffer B; for Kd: read-out: Kd for Fl-pre-tRNA^Asp, 37°C
Outline: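 RNA first heat-denatured 3 min at 95°C, then refolded at 37°C. Kd taken from the dependence of the FA signal on compound concentration. Competition run at fixed compound with varied yeast tRNAMix in buffer B.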

[1] = target: Bacillus subtilis RNase P; type: biochemical; conditions: read-out: IC50 for inhibition of RNase P; Buffer B (pH 7.2, 10 mM MgCl2, 100 mM KCl), 50 nM Fl-pre-tRNA^Asp, 0.4 nM RNase P, 4 nM P protein, 37°C
native yeast tRNA^Phe = conditions: cited from earlier work
Escherichia coli RNase P = conditions: cited from earlier work
[2] = target: Dictyostelium discoideum RNase P; conditions: read-out: Ki (non-competitive); cited from earlier work
[3] = Buffer B + 12 mg/ml yeast tRNA^Mix
[4] = Buffer B, 50 nM Fl-pre-tRNA^Asp

change in anisotropy (ΔFA) upon binding to Fl-pre-tRNA^Asp (Fl-pre-tRNA^Asp)	Kd (Fl-pre-tRNA^Asp; [3])	Kd (Fl-pre-tRNA^Asp; [4])	IC50 [1]	Molecule	IC50 (Escherichia coli RNase P)	further results
~35 mA	540 ± 60 µM	220 ± 20 µM	52 ± 6 µM	NC[C@H]1O[C@H](O[C@H]2[C@H](O)[C@@H](O[C@H]3O[C@H](CO)[C@@H](O)[C@H](N)[C@H]3O)[C@H](N)C[C@@H]2N)[C@H](N)[C@@H](O)[C@@H]1O [KanB, kanamycin B]	–	–
~50 mA	100 ± 20 µM	90 ± 5 µM	23 ± 3 µM	NC[C@@H]1O[C@H](O[C@H]2[C@@H](O)[C@H](O[C@@H]3[C@@H](O)[C@H](N)C[C@H](N)[C@H]3O[C@H]3O[C@H](CN)[C@@H](O)[C@H](O)[C@H]3N)O[C@@H]2CO)[C@H](N)[C@@H](O)[C@@H]1O [NeoB, neomycin B]	60 µM	Kd (native yeast tRNA^Phe): 90 µM; Ki [2]: 143 µM

The next lines start with the molecule.

Molecule	change in anisotropy (ΔFA) upon binding to Fl-pre-tRNA^Asp (Fl-pre-tRNA^Asp)	Kd (Fl-pre-tRNA^Asp; [3])	Kd (Fl-pre-tRNA^Asp; [4])	IC50 [1]	IC50 (Escherichia coli RNase P)	further results
nonidet P-40 [NP-40]	–	–	–	–	–	effect on RNase P activity (B. subtilis RNase P; 0.01–0.1% v/v): unaffected
Spiramycin	–	–	–	–	–	effect on steady-state turnover (Escherichia coli RNase P): activate the steady-state turnover
C[S+](C)[O-] [DMSO, dimethyl sulfoxide]	–	–	–	–	–	inhibition of RNase P activity (B. subtilis RNase P; 2% DMSO): 20%
COc1ccc(C[C@H](N)C(=O)N[C@H]2[C@@H](O)[C@H](n3cnc4c(N(C)C)ncnc43)O[C@@H]2CO)cc1 [puromycin]	–	–	–	–	~3000 µM	–
